# Source: ChEMBL document CHEMBL5724801, “EUbOPEN Chemogenomics Library - Multiplex” (2024)
# Several values for one entry are separate records, joined by “and”; a condition that tells them apart may be missing. Identical values can stand only once.
# Tested on: HEK-293T
# Assay: Multiplex assay against HEK293T
# Type: toxicity, cell-based
# Conditions: human, 12 h, 1 µM, compound concentration 1 uM
# How it was run: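 Four dyes were applied at seeding to live cells: Hoechst33342, BioTracker Green Microtubule Cytoskeleton Dye, MitoTracker Red and Annexin V Alexa Fluor 680. Imaging after compound addition used a CQ1 microscope at 37°C and 5% CO2. CellPathfinder machine-learning gating then sorted cells into Hoechst high-intensity objects or normal cells, normal cells into healthy, pyknosed or fragmented nuclei, and pyknosed cells into mitotic or apoptotic, with tubulin, mitochondrial-mass and membrane-permeability phenotypes given as per cents of healthy-nucleus cells.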
SMILES,Population Apoptotic (%),Population Fragmented Nuclei (%),Population Hoechst High Intensity Objects (%),Population Membrane Permeable-Phenotype (%),Population Mitochondria Different-Phenotype (%),Population Mitotic Cells (%),Population Normal (%),Population Pyknosed Nuclei (%),Total Cell Count,Population Healthy Nuclei (%)
"C[C@H](C[C@H](N)C(=O)O)C(=O)O [2S,4R-4-METHYLGLUTAMATE]",6.61% and 13.76%,2.69% and 5.93%,0.59% and 0.74%,0% and 5.56%,31.22% and 27.78%,93.39% and 86.24%,99.41% and 99.26%,36.12% and 80.74%,337 and 136,
CC(/C=C1\SC(=S)N(CCCC(=O)Nc2ccc(C(=O)O)c(O)c2)C1=O)=C\c1ccccc1,34% and 50%,6%,6%,0%,41% and 62%,65% and 50%,93%,11% and 8%,422 and 389,81% and 84%

# Same assay, conditions: human, 12 h, 1 µM, compound concentration 1 uM
row,SMILES,Population Tubulin-Different-Phenotype (%)
1,CC(/C=C1\SC(=S)N(CCCC(=O)Nc2ccc(C(=O)O)c(O)c2)C1=O)=C\c1ccccc1,31% and 20%

# Same assay, conditions: human, 12 h, 10 µM, compound concentration 10 uM
SMILES,Population Apoptotic (%),Population Fragmented Nuclei (%),Population Hoechst High Intensity Objects (%),Population Membrane Permeable-Phenotype (%),Population Mitochondria Different-Phenotype (%),Population Mitotic Cells (%),Population Normal (%),Population Pyknosed Nuclei (%),Population Tubulin-Different-Phenotype (%),Total Cell Count
"C[C@H](C[C@H](N)C(=O)O)C(=O)O [2S,4R-4-METHYLGLUTAMATE]",7.2% and 16.44%,3.38% and 3.49%,0%,0%,31.06% and 20%,92.8% and 83.56%,100%,42.23% and 84.88%,3.73% and 10%,296 and 172
CC(/C=C1\SC(=S)N(CCCC(=O)Nc2ccc(C(=O)O)c(O)c2)C1=O)=C\c1ccccc1,43% and 51%,5%,7%,0%,45% and 49%,56% and 48%,92%,18% and 15%,35% and 26%,313 and 327

# Same assay, conditions: human, 12 h, 10 µM, compound concentration 10 uM
row,SMILES,Population Healthy Nuclei (%)
1,CC(/C=C1\SC(=S)N(CCCC(=O)Nc2ccc(C(=O)O)c(O)c2)C1=O)=C\c1ccccc1,76% and 79%

# Same assay, conditions: human, 24 h, 1 µM, compound concentration 1 uM
SMILES,Population Apoptotic (%),Population Fragmented Nuclei (%),Population Healthy Nuclei (%),Population Hoechst High Intensity Objects (%),Population Membrane Permeable-Phenotype (%),Population Mitochondria Different-Phenotype (%),Population Mitotic Cells (%),Population Normal (%),Population Tubulin-Different-Phenotype (%),Population Pyknosed Nuclei (%)
"C[C@H](C[C@H](N)C(=O)O)C(=O)O [2S,4R-4-METHYLGLUTAMATE]",6.4% and 17.39%,1.63% and 2.47%,75.77% and 26.54%,0.36% and 0%,1.67% and 0%,13.13% and 13.95%,93.6% and 82.61%,99.64% and 100%,10.5% and 2.33%,
CC(/C=C1\SC(=S)N(CCCC(=O)Nc2ccc(C(=O)O)c(O)c2)C1=O)=C\c1ccccc1,27% and 31%,9% and 7%,79% and 83%,4% and 7%,0%,28% and 52%,72% and 68%,95% and 92%,26% and 21%,10% and 8%

# Same assay, conditions: human, 24 h, 1 µM, compound concentration 1 uM
row,SMILES,Total Cell Count
1,CC(/C=C1\SC(=S)N(CCCC(=O)Nc2ccc(C(=O)O)c(O)c2)C1=O)=C\c1ccccc1,604 and 491

# Same assay, conditions: human, 24 h, 10 µM, compound concentration 10 uM
SMILES,Population Apoptotic (%),Population Fragmented Nuclei (%),Population Healthy Nuclei (%),Population Hoechst High Intensity Objects (%),Population Membrane Permeable-Phenotype (%),Population Mitochondria Different-Phenotype (%),Population Mitotic Cells (%),Population Normal (%),Population Tubulin-Different-Phenotype (%),Total Cell Count
"C[C@H](C[C@H](N)C(=O)O)C(=O)O [2S,4R-4-METHYLGLUTAMATE]",10.99% and 23.73%,1.21% and 2.99%,80.4% and 38.31%,0%,0.5% and 0%,14.57% and 6.49%,89.01% and 76.27%,100%,7.29% and 2.6%,495 and 201
CC(/C=C1\SC(=S)N(CCCC(=O)Nc2ccc(C(=O)O)c(O)c2)C1=O)=C\c1ccccc1,33% and 39%,8%,75% and 79%,5% and 6%,0%,34% and 40%,66% and 60%,94% and 93%,31% and 20%,369 and 422

# Same assay, conditions: human, 24 h, 10 µM, compound concentration 10 uM
row,SMILES,Population Pyknosed Nuclei (%)
1,CC(/C=C1\SC(=S)N(CCCC(=O)Nc2ccc(C(=O)O)c(O)c2)C1=O)=C\c1ccccc1,16% and 12%

# Same assay, conditions: human, 48 h, 1 µM, compound concentration 1 uM
SMILES,Population Fragmented Nuclei (%),Population Healthy Nuclei (%),Population Hoechst High Intensity Objects (%),Population Membrane Permeable-Phenotype (%),Population Mitochondria Different-Phenotype (%),Population Mitotic Cells (%),Population Normal (%),Population Apoptotic (%),Population Pyknosed Nuclei (%),Population Tubulin-Different-Phenotype (%)
"C[C@H](C[C@H](N)C(=O)O)C(=O)O [2S,4R-4-METHYLGLUTAMATE]",3.3% and 2.56%,86.59% and 58.46%,0% and 2.5%,4.15% and 2.63%,11.93% and 28.95%,93.48% and 76.32%,100% and 97.5%,,,
CC(/C=C1\SC(=S)N(CCCC(=O)Nc2ccc(C(=O)O)c(O)c2)C1=O)=C\c1ccccc1,13% and 14%,79%,2% and 5%,1% and 0%,16% and 26%,76% and 80%,97% and 94%,23% and 19%,7% and 6%,14% and 13%

# Same assay, conditions: human, 48 h, 1 µM, compound concentration 1 uM
row,SMILES,Total Cell Count
1,CC(/C=C1\SC(=S)N(CCCC(=O)Nc2ccc(C(=O)O)c(O)c2)C1=O)=C\c1ccccc1,998 and 673

# Same assay, conditions: human, 48 h, 10 µM, compound concentration 10 uM
SMILES,Population Apoptotic (%),Population Fragmented Nuclei (%),Population Healthy Nuclei (%),Population Hoechst High Intensity Objects (%),Population Membrane Permeable-Phenotype (%),Population Mitochondria Different-Phenotype (%),Population Mitotic Cells (%),Population Normal (%),Population Pyknosed Nuclei (%),Population Tubulin-Different-Phenotype (%)
"C[C@H](C[C@H](N)C(=O)O)C(=O)O [2S,4R-4-METHYLGLUTAMATE]",11.21% and 22.54%,1.13% and 2.5%,90.25% and 75.31%,0% and 0.93%,3.93% and 1.24%,12.14% and 16.6%,88.79% and 77.46%,100% and 99.07%,8.62% and 22.19%,
CC(/C=C1\SC(=S)N(CCCC(=O)Nc2ccc(C(=O)O)c(O)c2)C1=O)=C\c1ccccc1,24% and 39%,9% and 11%,79% and 82%,3% and 5%,2%,25% and 23%,75% and 60%,96% and 94%,10% and 6%,22% and 24%

# Same assay, conditions: human, 48 h, 10 µM, compound concentration 10 uM
row,SMILES,Total Cell Count
1,CC(/C=C1\SC(=S)N(CCCC(=O)Nc2ccc(C(=O)O)c(O)c2)C1=O)=C\c1ccccc1,479 and 555
